Assay outcomes (PubChem BioAssay)
A selection: hits, their analogues and other compounds. The true share with any hit is near 2.3%.
bovine MsrA act – bovine MsrA enzyme activators, primary screen, biochemical, absorbance, HTS; Methionine sulfoxide reductase A (Bos taurus); purified bovine MsrA, absorbance read-out; activation, % at 10.6 µM; hit rate 0.3% among 360,000; AID 602163, 2012; in the data active means activation above about 7.5%
MC4R antagonist – MC4R antagonists of cAMP signaling, primary screen, cell-based, TR-FRET, antagonist arm of biased-ligand search; inhibition, % at 6.5 µM; Melanocortin receptor 4 (Homo sapiens), P32245; hit rate 0.48% among 360,000; MC4R-expressing cells, MTII-stimulated cAMP, LANCE TR-FRET; AID 540295, 2011;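 active means inhibition above its plate's cutoff, the mean of tested wells on that plate plus 3 SD, cut at about 29% in these data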
Target sequence (P32245 whole entry, looked up): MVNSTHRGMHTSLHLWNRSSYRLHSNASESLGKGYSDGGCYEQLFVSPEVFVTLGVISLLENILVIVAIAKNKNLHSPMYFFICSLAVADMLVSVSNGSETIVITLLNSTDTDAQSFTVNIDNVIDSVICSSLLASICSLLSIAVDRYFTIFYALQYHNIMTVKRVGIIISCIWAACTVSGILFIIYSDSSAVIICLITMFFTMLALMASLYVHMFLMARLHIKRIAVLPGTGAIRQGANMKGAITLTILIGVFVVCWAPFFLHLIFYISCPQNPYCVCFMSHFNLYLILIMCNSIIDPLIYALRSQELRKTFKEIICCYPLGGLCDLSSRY
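Assay system: U2OS-MC4R stable cell line; Also added: Melanotan II; Technique: Eu-cAMP/anti-cAMP TR-FRET, emission 671 nm; Times: 30-min compound, 1-h challenge, 1-h detection, room temperature.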
MC4R ag barr – MC4R agonists recruiting beta-arrestin, primary screen, cell-based, luminescence, agonist arm of biased-ligand search | U2OS MC4R beta-arrestin complementation; percent of melanotan II response, DMSO zero | activation, % at 8.9 µM | hit rate 0.98% among 360,000;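 active means activation above a per-plate cutoff, the mean activation of sample wells on that plate plus 3 SD, cut at about 8% in these data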
MsrA inhibitor – bovine MsrA enzyme inhibitors, primary screen, biochemical, absorbance, HTS; purified bovine MsrA, absorbance read-out; inhibition, % at 15.5 µM; hit rate 0.75% among 360,000; Methionine sulfoxide reductase A (Bos taurus); AID 651718, 2012; in the data active means inhibition above about 4.5%
U2OS cAMP counter – nonselective cAMP signaling inhibitors, parental cells, counter-screen for MC4R biased antagonist project, cell-based, TR-FRET, U2OS, forskolin, triplicate; AID 602193, 2012; inhibition, % at 6.5 µM; LANCE TR-FRET; hit rate 26% among 1,600; shares compounds with MC4R antagonist;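 active means mean inhibition over triplicates above the low-control well mean plus 3 SD, set per campaign, cut at about 13% in these data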;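 further: signal is single emission at 671 nm which falls as cellular cAMP rises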
MC4R cAMP antag – MC4R cAMP antagonists, retest, confirmation, cell-based, TR-FRET; shares compounds with MC4R antagonist; MC4R-expressing cells, MTII-stimulated cAMP; inhibition, % at 6.5 µM; hit rate 27% among 1,600; AID 602195, 2012; in the data active means inhibition above about 29%
A number is an active result; n = inactive; x = not tested or not shown.

SMILES	bovine MsrA act	MC4R antagonist	MC4R ag barr	MsrA inhibitor	U2OS cAMP counter	MC4R cAMP antag
O=C(COC(=O)c1ccncc1)NCCCc1ccccc1	n	30	n	n	n	n
O=C(COC(=O)c1cnc(Cl)c(Cl)c1)NCCC1=CCCCC1	n	38	n	n	28	36
CCCCCN(C(=O)COC(=O)COc1c(C)cc(C)cc1C)c1c(N)n(CCCC)c(=O)[nH]c1=O	n	n	n	n	x	x
COCCNC(=O)C(c1ccccc1F)N(C(=O)C(=O)NC1CCCC1)C1CCCCC1 (stereo not drawn)	n	29.5	n	n	n	n
CCCCOc1cccc(OCC(=O)Nc2nc3ccccc3[nH]2)c1	n	33	n	n	n	n
CC(=O)c1cccc(S(=O)(=O)N2CCC(C(=O)OC3CCOC3=O)CC2)c1 (stereo not drawn)	n	40.4	n	n	19.0	56.7
CC(=O)c1c(O)c(C)c(O)c2c1OC1=CC(=O)/C(=C(/C)N)C(=O)C12C (stereo not drawn)	n	36	n	n	n	n
Cc1cc(NC(=O)COc2ccc3c(C)c(C)c(=O)oc3c2)no1	n	n	n	n	x	x
CCc1cc(C(=O)OCC(=O)NCCc2ccccc2)sc1C	n	n	n	n	x	x
N/C(=N\OC(=O)c1ccc(Cl)c([N+](=O)[O-])c1)c1ccccn1	n	48	n	n	28	40
O=C1C(=O)N(Cc2cccnc2)C(c2ccccn2)/C1=C(/O)c1ccc(Br)cc1 (stereo not drawn)	n	n	n	n	x	x
c1ccc(C2(CN3CCNC[C@H]3Cc3cccc4ccccc34)CC2)cc1	n	n	n	n	x	x
C=CCn1c(C)cc(/C([O-])=C(/C(=S)Nc2ccc(OC(F)F)cc2)[n+]2ccc(N(C)C)cc2)c1C	n	28.6	n	n	n	n
NC(=O)C1(N2CCCCC2)CCN(C(=S)Nc2cc(F)cc(F)c2)CC1	n	n	n	n	x	x
CCOC(=O)C1CCCN(C(=O)CN2CCN(Cc3ccc(Cl)cc3)C2=O)C1 (stereo not drawn)	x	x	x	n	x	x
CCOc1cc(C(=O)NCC(C)(C)CNC(=O)c2cc(OCC)c(OCC)c(OCC)c2)cc(OCC)c1OCC	n	30	n	n	n	n
O=C(NC1=NCCS1)c1ccc(Cl)c(S(=O)(=O)N2CCCC2)c1	n	32.0	n	n	n	n
COC(=O)c1cc(C(=O)NCc2ccccc2)c(=O)[nH]c1C	n	30.3	n	n	n	n
O=C(COC(=O)c1ccc(Cl)c(Cl)c1)NC1CCCC1	n	n	n	n	x	x
CC(=O)N1c2ccccc2-c2nc3ccccc3n2C1C (stereo not drawn)	n	n	n	n	x	x
Nc1[nH]nc2ncc3cc4ccccc4nc3c12	n	29	n	n	n	n
O=C1c2cccc([N+](=O)[O-])c2C(=O)N1c1ccccc1	n	30	n	n	n	n
COCCN(C(=O)c1csnn1)C(C(=O)NC1CCCC1)c1ccccc1F (stereo not drawn)	n	29.2	n	n	n	n
COc1cccc(/C=N/NC(=O)c2cc(-c3ccccn3)nc3ccccc23)c1O	n	n	n	n	x	x
COc1ccc(S(=O)(=O)NNC(=O)C(=O)NNc2ccccn2)cc1	n	31.4	n	n	n	n
SMILES	bovine MsrA act	MC4R antagonist	MC4R ag barr	MsrA inhibitor	U2OS cAMP counter	MC4R cAMP antag
O=C(CCN1C(=O)S/C(=C\c2ccc(F)cc2)C1=O)Nc1ccc(C(=O)O)c(O)c1	n	n	n	n	x	x
CCC(=O)N1C(Cc2ccccc2)COC1(C)C (stereo not drawn)	n	n	n	n	x	x
COC(=O)c1sccc1NC(=O)Nc1ccc(C)c(C)c1	n	n	n	n	x	x
O=C(c1ccc([N+](=O)[O-])cc1)N1CCc2ccccc2C1	n	28.7	n	n	n	n
CN1OCC(S(=O)(=O)c2ccccc2)C1c1ccccc1 (stereo not drawn)	n	n	n	n	x	x
CC(=O)Oc1ccc(/C=N/NC2=NS(=O)(=O)c3ccccc32)cc1	n	n	n	n	x	x
Cc1nc(Cl)nc(N(C)c2ccccc2)c1[N+](=O)[O-]	n	36	n	n	22	n
O=C(NCc1ccco1)C(c1ccccc1)N(C(=O)Cc1cccs1)c1cccnc1 (stereo not drawn)	n	29	n	n	n	n
Cc1cc(C)c(C)c(S(=O)(=O)Nc2ccc(OCC(=O)O)cc2)c1C	n	n	n	n	x	x
CCOC(=O)[C@]12CCCC=C1N(CCC1=CCCCC1)C(=O)[C@H](CC(=O)NCc1ccc(OC)c(OC)c1)C2	x	x	x	n	x	x
COc1cc(/C=C2\C(=N)N3N=C(C)SC3=NC2=O)cc(Cl)c1OCCOc1ccc(NC(C)=O)cc1	n	30.1	n	n	n	n
C/C(=N/NC(=O)CNC(=O)c1cccnc1)c1ccco1	n	n	n	n	x	x
Cc1cc(NC(=O)CSc2nc3c(c(-c4cccnc4)c2C#N)CCC3)no1	n	47	n	n	19	57
CCSC1=N/C(=C\c2ccccc2)C(=O)N1c1ccc(OC)cc1	n	n	n	n	x	x
CCCc1cc(=O)oc2c3c(c4c(c12)OC(C)(C)C=C4)OC(C)C(C)C3O (stereo not drawn)	n	30	n	n	n	n
COc1ccc(-c2ccc(C#N)c(SCC(=O)NC3CC3)n2)cc1OC	n	n	n	n	x	x
O=C(COC(=O)c1cnc(Cl)c(Cl)c1)NC1CCCCCC1	n	29	n	n	27	48
COc1ccccc1NC(=O)c1ccc(NC(=O)Cc2n[nH]c(=O)c3ccccc23)cc1	n	30	n	n	n	n
CCOc1c(C)cc2[nH]c(CCC(=O)O)nc2c1C	n	n	n	n	x	x
CCc1ccc(C(=O)NC(=S)Nc2ccc3c(c2)OCCO3)cc1	n	n	n	n	x	x
O/N=C/c1cccc[n+]1CCCCCC[n+]1ccccc1/C=N/O	n	n	n	n	x	x
CCOCCCNS(=O)(=O)c1cc2[nH]c3c(c2cc1C)C(=O)CC(C)(C)C3	n	n	n	n	x	x
O=C(c1cc(F)ccc1F)C1CCCN(C(=O)c2ccco2)C1 (stereo not drawn)	n	n	n	n	x	x
Cc1ccc(NC(=O)C2CCCN(S(=O)(=O)c3cccc4nonc34)C2)cc1 (stereo not drawn)	n	n	n	n	x	x
O=C(CCN1C(=O)/C(=C\c2ccccc2)SC1=S)N1CCOCC1	n	n	n	n	x	x
Cc1ccccc1C(=O)N1CCc2c([nH]c3ccccc23)C1C(F)(F)F (stereo not drawn)	n	36	n	n	n	n
